Laboratory results reported in ChEMBL document CHEMBL4689842, “EUbOPEN Chemogenomics Library wave 1” (2021).
Several values for one entry are separate records, joined by “and”; a condition that tells them apart may be missing. Equal values may be shown once.

Test system: HEK-293T
Test: Multiplex assay against HEK293T;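 as to Population Tubulin-Different-Phenotype (%): share of the cells with healthy nuclei that show this phenotype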
Type: toxicity, cell-based
Conditions: human, 10 µM, compound concentration 10 uM
Procedure, shortened: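 Phenotypes for tubulin, mitochondrial mass and membrane permeability are expressed as per cents of healthy-nucleus cells. Cells were stained live at seeding with Hoechst33342, BioTracker Green Microtubule Cytoskeleton Dye, MitoTracker Red and Annexin V Alexa Fluor 680, then imaged after compound addition on a CQ1 microscope at 37°C and 5% CO2. Machine-learning gating in CellPathfinder separated Hoechst high-intensity objects from normal cells, divided normal cells by nuclear state (healthy, pyknosed, fragmented) and divided pyknosed cells into mitotic or apoptotic.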

With `CN1C(=O)c2sccc2N(C)c2nc(Nc3ccc(S(N)(=O)=O)cc3)ncc21` the “Population Apoptotic (%)” value (12 h, replicate 1) was 16% and 18%, the “Population Fragmented Nuclei (%)” value (12 h, replicate 1) was 26% and 12% and the “Population Healthy Nuclei (%)” value (12 h, replicate 1) was 60% and 76%. For the same compound, the “Population Hoechst High Intensity Objects (%)” value (12 h, replicate 1) was 18% and 7%, the “Population Membrane Permeable-Phenotype (%)” value (12 h, replicate 1) was 4% and 3% and the “Population Mitochondria Different-Phenotype (%)” value (12 h, replicate 1) was 4% and 2%. The “Population Mitotic Cells (%)” value (12 h, replicate 1) was 83% and 81%, the “Population Normal (%)” value (12 h, replicate 1) was 81% and 92% and the “Population Pyknosed Nuclei (%)” value (12 h, replicate 1) was 13% and 11%. For the same compound, the “Population Tubulin-Different-Phenotype (%)” value (12 h, replicate 1) was 0%, the “Total Cell Count” value (12 h, replicate 1) was 672 and 727 and the “Population Apoptotic (%)” value (12 h, replicate 2) was 8% and 7%. For the same compound, the “Population Fragmented Nuclei (%)” value (12 h, replicate 2) was 8% and 4%, the “Population Healthy Nuclei (%)” value (12 h, replicate 2) was 86% and 85% and the “Population Hoechst High Intensity Objects (%)” value (12 h, replicate 2) was 1% and 2%. For the same compound, the “Population Membrane Permeable-Phenotype (%)” value (12 h, replicate 2) was 1% and 0%, the “Population Mitochondria Different-Phenotype (%)” value (12 h, replicate 2) was 7% and 9% and the “Population Mitotic Cells (%)” value (12 h, replicate 2) was 91% and 92%. The “Population Normal (%)” value (12 h, replicate 2) was 98% and 97%, the “Population Pyknosed Nuclei (%)” value (12 h, replicate 2) was 4% and 10% and the “Population Tubulin-Different-Phenotype (%)” value (12 h, replicate 2) was 4% and 1%. The “Total Cell Count” value (12 h, replicate 2) was 1564 and 1180, the “Population Apoptotic (%)” value (24 h, replicate 1) was 19% and 15% and the “Population Fragmented Nuclei (%)” value (24 h, replicate 1) was 14% and 20%. For the same compound, the “Population Healthy Nuclei (%)” value (24 h, replicate 1) was 79% and 69%, the “Population Membrane Permeable-Phenotype (%)” value (24 h, replicate 1) was 5% and the “Population Mitochondria Different-Phenotype (%)” value (24 h, replicate 1) was 2% and 3%. The “Population Mitotic Cells (%)” value (24 h, replicate 1) was 80% and 84%, the “Population Normal (%)” value (24 h, replicate 1) was 95% and 82% and the “Population Pyknosed Nuclei (%)” value (24 h, replicate 1) was 6% and 10%. The “Population Tubulin-Different-Phenotype (%)” value (24 h, replicate 1) was 1%, the “Total Cell Count” value (24 h, replicate 1) was 894 and 614 and the “Population Apoptotic (%)” value (24 h, replicate 2) was 6% and 4%. For the same compound, the “Population Fragmented Nuclei (%)” value (24 h, replicate 2) was 25% and 12%, the “Population Healthy Nuclei (%)” value (24 h, replicate 2) was 71% and 80% and the “Population Hoechst High Intensity Objects (%)” value (24 h, replicate 2) was 2%. For the same compound, the “Population Membrane Permeable-Phenotype (%)” value (24 h, replicate 2) was 3% and 1%, the “Population Mitochondria Different-Phenotype (%)” value (24 h, replicate 2) was 1% and the “Population Mitotic Cells (%)” value (24 h, replicate 2) was 93% and 95%. For the same compound, the “Population Normal (%)” value (24 h, replicate 2) was 97%, the “Population Pyknosed Nuclei (%)” value (24 h, replicate 2) was 2% and 7% and the “Population Tubulin-Different-Phenotype (%)” value (24 h, replicate 2) was 4% and 2%. For the same compound, the “Total Cell Count” value (24 h, replicate 2) was 2712 and 1180.
